From ChEMBL document CHEMBL1122519, “Bispyridinamines: a new class of topical antimicrobial agents as inhibitors of dental plaque” (1984)
≈ marks a conversion by molar mass, not a printed value.

Experiments:
Actinomyces viscosus [1] = assay: Compound is evaluated for minimal bactericidal concentration against plaque formation for Actinomyces viscosus; type: functional, organism-based
In short: (§1)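 Preformed in vitro plaques of S. mutans NCTC 10449 or A. viscosus M-100 were grown on ceramic hydroxylapatite under anaerobic conditions at 37 °C in sucrose-supplemented medium. Plaques were immersed for 30 min at 37 °C in compound at 0.3–20 mM, rinsed, and moved to broth containing bromocresol purple. Kill was judged by no acid production, no turbidity increase and no growth on plating at 48 h. Plaques were run in quadruplicate.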

Actinomyces naeslundii = assay: Compound is evaluated for plaque-bactericidal index (PBI) against Actinomyces naeslundii 631; type: functional
Actinomyces viscosus [2] = assay: Compound is evaluated for plaque-bactericidal index (PBI) against Actinomyces viscosus M-100; type: functional
Escherichia coli [3] = assay: Antimicrobial minimum inhibitory concentration against Escherichia coli AB1932-1; type: functional
In short: (§2)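 Serial twofold tube dilution in tryptose phosphate broth. Each compound was prepared as a 1000 μg/mL aqueous stock and diluted in double-strength broth, then 2×10^5 cells were added. Tubes were incubated aerobically at 37 °C for 24 h. The MIC was taken as the lowest concentration with no visible growth.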

Escherichia coli [4] = assay: Minimum inhibitory concentration against Escherichia coli (Vogel); type: functional; in short: as §2
Escherichia coli [5] = assay: Antimicrobial minimum inhibitory concentration against Escherichia coli 100/B22; type: functional; in short: as §2
Klebsiella pneumoniae = assay: Minimum inhibitory concentration against Klebsiella pneumonia 39645; type: functional; in short: as §2
Pseudomonas aeruginosa [6] = assay: Compound is evaluated for the antimicrobial minimum inhibitory concentration against Pseudomonas aeruginosa MGH-1; type: functional
Streptococcus mutans [7] = assay: Compound is evaluated for the effect of saliva upon the antiplaque activity at 50% of saliva and at 0.01 percentage of compound; + = Slight plaque accumulation; type: functional, organism-based
In short: (§3)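 Hydroxylapatite plate antiplaque assay against S. mutans run for 48 h, with two 1-min exposures to aqueous compound per 24 h. Growth medium contained 0, 5 or 50% pooled human saliva (paraffin-stimulated, centrifuged, filtered, membrane-sterilized). Plaque was stained with FD&C Red No. 3 and graded none, slight or moderate. Staining potential was scored on plates run without inoculum and graded none or slight.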

Streptococcus mutans [8] = assay: Compound is evaluated for the effect of saliva upon the antiplaque activity at 50% of saliva and at 0.025 percentage of compound; + = Slight staining; type: functional, organism-based; in short: as §3
Streptococcus mutans [9] = assay: Compound is evaluated for the effect of saliva upon the antiplaque activity at 50% of saliva and at 0.05 percentage of compound; + = Slight staining; type: functional, organism-based; in short: as §3
Streptococcus sanguinis [10] = assay: Compound is evaluated for plaque-bactericidal index (PBI) against Streptococcus sanguis 10558; type: functional
Streptococcus mutans [11] = assay: Compound is evaluated for the effect of saliva upon the antiplaque activity at 0% of saliva and at 0.01 percentage of compound; - = No plaque accumulation; type: functional, organism-based; in short: as §3
Streptococcus mutans [12] = assay: Compound is evaluated for the effect of saliva upon the antiplaque activity at 0% of saliva and at 0.025 percentage of compound; - = No plaque accumulation; type: functional, organism-based; in short: as §3
Streptococcus mutans [13] = assay: Compound is evaluated for the effect of saliva upon the antiplaque activity at 0% of saliva and at 0.05 percentage of compound; - = No plaque accumulation; type: functional, organism-based; in short: as §3
Streptococcus mutans [14] = assay: Compound is evaluated for the effect of saliva upon the antiplaque activity at 50% of saliva and at 0.025 percentage of compound; - = No plaque accumulation; type: functional, organism-based; in short: as §3
Streptococcus mutans [15] = assay: Compound is evaluated for the effect of saliva upon the antiplaque activity at 50% of saliva and at 0.05 percentage of compound; - = No plaque accumulation; type: functional, organism-based; in short: as §3
Streptococcus mutans [16] = assay: Compound is evaluated for the effect of saliva upon the antiplaque activity at 0% of saliva and at 0.025 percentage of compound; + = Slight staining; type: functional, organism-based; in short: as §3
Streptococcus mutans [17] = assay: Compound is evaluated for the effect of saliva upon the antiplaque activity at 0% of saliva and at 0.05 percentage of compound; + = Slight staining; type: functional, organism-based; in short: as §3
Streptococcus mutans [18] = assay: Compound is evaluated for the effect of saliva upon the antiplaque activity at 50% of saliva and at 0.01 percentage of compound; - = No staining; type: functional, organism-based; in short: as §3
Streptococcus mutans [19] = assay: Compound is evaluated for plaque-bactericidal index (PBI) against Streptococcus mutans 10449; type: functional
Streptococcus mutans [20] = assay: Compound is evaluated for minimum plaque inhibitory concentration using a standard test organism, Streptococcus mutans OMZ-61; type: functional
In short: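 S. mutans OMZ-61 in pH 7.0 beef extract–trypticase medium with 0.5% sucrose. Sterile ceramic hydroxylapatite plates got two 1-min soaks in 0.1–0.001% compound, each followed by 1-min air-drying, then a 5-min water rinse. Plates were put in inoculated medium at 37 °C anaerobically for 24 h. The cycle was repeated for a second 24 h. Plaque was stained with 1% FD&C Red No. 3. Value is the lowest concentration completely preventing plaque.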

Staphylococcus aureus [21] = assay: Compound is evaluated for the antimicrobial minimum inhibitory concentration against Staphylococcus aureus (Smith); type: functional; in short: as §2
Streptococcus mutans [22] = assay: Compound is evaluated for the effect of saliva upon the staining potential at 0% of saliva and at 0.01 percentage of compound; + = Slight staining; type: functional, organism-based; in short: as §3
Streptococcus mutans [23] = assay: Compound is evaluated for minimal bactericidal concentration against plaque formation for Streptococcus mutans; type: functional, organism-based; in short: as §1
[24] = Compound is evaluated for stain index; type: functional
In short: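 Ratio of the minimum concentration staining a plaque-free ceramic hydroxylapatite plate to the minimum plaque-inhibiting concentration, both run under the same conditions. Plates got two 1-min soaks (0.1–0.001%), each followed by air-drying, then a water rinse. They were then held 24 h anaerobically at 37 °C in sucrose beef-extract medium, with or without S. mutans OMZ-61, repeated once. Staining was 1-min 1% FD&C Red No. 3, scored visually.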

Proteus mirabilis [25] = assay: Compound is evaluated for the antimicrobial minimum inhibitory concentration against Proteus mirabilis MGH-1; type: functional; in short: as §2
Proteus mirabilis [26] = assay: Minimum antimicrobial inhibitory concentration against Proteus mirabilis MGH-1; type: functional; in short: as §2
Pseudomonas aeruginosa [27] = assay: Minimum antimicrobial inhibitory concentration against Pseudomonas aeruginosa MGH-2; type: functional; in short: as §2
Streptococcus mutans [28] = assay: Compound is evaluated for the effect of saliva upon the antiplaque activity of the compound at 0% of saliva and at 0.01 percentage of compound; - = No plaque accumulation; type: functional, organism-based; in short: as §3
Streptococcus mutans [29] = assay: Compound is evaluated for the effect of saliva upon the antiplaque activity of the compound at 0% of saliva and at 0.025 percentage of compound; - = No plaque accumulation; type: functional, organism-based; in short: as §3
Streptococcus mutans [30] = assay: Compound is evaluated for the effect of saliva upon the antiplaque activity of the compound at 0% of saliva and at 0.05 percentage of compound; - = No plaque accumulation; type: functional, organism-based; in short: as §3
Streptococcus mutans [31] = assay: Compound is evaluated for the effect of saliva upon the antiplaque activity of the compound at 50% of saliva and at 0.01 percentage of compound; - = No plaque accumulation; type: functional, organism-based; in short: as §3
Streptococcus mutans [32] = assay: Compound is evaluated for the effect of saliva upon the antiplaque activity of the compound at 50% of saliva and at 0.025 percentage of compound; - = No plaque accumulation; type: functional, organism-based; in short: as §3
Streptococcus mutans [33] = assay: Compound is evaluated for the effect of saliva upon the antiplaque activity of the compound at 50% of saliva and at 0.05 percentage of compound; - = No plaque accumulation; type: functional, organism-based; in short: as §3
Streptococcus mutans [34] = assay: Compound is evaluated for the effect of saliva upon the antiplaque activity of the compound at 0% of saliva and at 0.025 percentage of compound; - = No staining; type: functional, organism-based; in short: as §3
Streptococcus mutans [35] = assay: Compound is evaluated for the effect of saliva upon the antiplaque activity of the compound at 0% of saliva and at 0.05 percentage of compound; + = Slight staining; type: functional, organism-based; in short: as §3
Streptococcus mutans [36] = assay: Compound is evaluated for the effect of saliva upon the antiplaque activity of the compound at 50% of saliva and at 0.01 percentage of compound; - = No staining; type: functional, organism-based; in short: as §3
Streptococcus mutans [37] = assay: Compound is evaluated for the effect of saliva upon the antiplaque activity of the compound at 50% of saliva and at 0.025 percentage of compound; - = No staining; type: functional, organism-based; in short: as §3
Streptococcus mutans [38] = assay: Compound is evaluated for the inhibition of plaque-forming enzyme of Streptococcus mutans OMZ-61; type: functional
In short: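 S. mutans OMZ-61 was grown anaerobically at 37 °C for 24 h in glucose medium. The cell-free filtrate, adjusted to pH 5.5, served as the dextran/levan sucrase source. Reactions contained 3 μmol 14C-sucrose in citrate phosphate buffer pH 5.5 with 4% EtOH and ran 2 h at 37 °C. MeOH-insoluble polysaccharide was counted by scintillation. Compounds were tested at 50, 160 and 500 μg base/mL, with lower levels if needed, and I50 was read graphically.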

Staphylococcus aureus [39] = assay: Minimum antimicrobial inhibitory concentration against Staphylococcus aureus; type: functional; in short: as §2
Streptococcus mutans [40] = assay: Compound is evaluated for the effect of saliva upon the antiplaque activity of the compound at 50% of saliva and at 0.05 percentage of compound; + = Slight staining; type: functional, organism-based; in short: as §3
Streptococcus mutans [41] = assay: Compound is evaluated for the effect of saliva upon the staining potential of the compound at 0% of saliva and at 0.01 percentage of compound; - = No staining; type: functional, organism-based; in short: as §3
Streptococcus mutans [42] = assay: Minimum plaque inhibitory concentration using a standard test organism, Streptococcus mutans OMZ-61; type: functional, organism-based
In short: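 Ceramic hydroxylapatite plates were soaked twice for 1 min each in compound at […] (aqueous), air-dried and rinsed, then hung in sucrose beef-extract medium (pH 7.0) inoculated with late-log S. mutans OMZ-61. Incubation was anaerobic at 37 °C for 24 h, and treatment plus reinoculation were repeated for a second 24 h. Plaque was stained with 1% FD&C Red No. 3 and scored visually. The value is the lowest concentration giving no plaque while medium growth matched control.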

Streptococcus mutans [43] = assay: Compound is evaluated for the growth inhibition of Streptococcus mutans OMZ-61; type: functional
Streptococcus mitis = assay: Compound is evaluated for plaque-bactericidal index (PBI) against Streptococcus mitis 90557
Streptococcus sanguinis [44] = assay: Compound is evaluated for plaque-bactericidal index (PBI) against Streptococcus sanguis 10558

## N=C(NCCCCCCNC(=N)NC(=N)Nc1ccc(Cl)cc1)NC(=N)Nc1ccc(Cl)cc1 [CHLORHEXIDINE]
Actinomyces viscosus [1]
  Concentration: 1.6 mM
Actinomyces naeslundii
  PBI: 19.2
Actinomyces viscosus [2]
  PBI: 19.2
Escherichia coli [3]
  MIC: 0.5 µg/mL (≈ 0.989 µM)
Escherichia coli [4]
  MIC: 0.5 µg/mL (≈ 0.989 µM)
Escherichia coli [5]
  MIC: 1 µg/mL (≈ 1.98 µM)
Klebsiella pneumoniae
  MIC: 3.9 µg/mL (≈ 7.72 µM)
Pseudomonas aeruginosa [6]
  MIC: 15.6 µg/mL (≈ 30.9 µM)
Streptococcus mutans [7]
  Plaque accum: No plaque accumulation
Streptococcus mutans [8]
  Staining potential: No staining
Streptococcus mutans [9]
  Staining potential: No staining
Streptococcus sanguinis [10]
  PBI: 32
Streptococcus mutans [11]
  Plaque accum: No plaque accumulation
Streptococcus mutans [12]
  Plaque accum: No plaque accumulation
Streptococcus mutans [13]
  Plaque accum: No plaque accumulation
Streptococcus mutans [14]
  Plaque accum: No plaque accumulation
Streptococcus mutans [15]
  Plaque accum: No plaque accumulation
Streptococcus mutans [16]
  Staining potential: No staining
Streptococcus mutans [17]
  Staining potential: No staining
Streptococcus mutans [18]
  Staining potential: No staining
Streptococcus mutans [19]
  PBI: 25.6
Streptococcus mutans [20]
  Min plague Inhibitory: 0.005%
Staphylococcus aureus [21]
  MIC: 0.2 µg/mL (≈ 0.396 µM)
Streptococcus mutans [22]
  Staining potential: No staining
Streptococcus mutans [23]
  Concentration: 3.2 mM
[24]
  Stain index: 1
Proteus mirabilis [25]
  MIC: 15.6 µg/mL (≈ 30.9 µM)

## CCCCCCCCN=c1ccn(CCCCCCCCCCn2ccc(=NCCCCCCCC)cc2)cc1.Cl.Cl [OCTENIDINE HYDROCHLORIDE]
Actinomyces viscosus [1]
  Concentration: 1.6 mM
Actinomyces naeslundii
  PBI: 19.2
Actinomyces viscosus [2]
  PBI: 19.2
Escherichia coli [3]
  MIC: 1 µg/mL
Escherichia coli [4]
  MIC: 1 µg/mL
Escherichia coli [5]
  MIC: 1 µg/mL
Klebsiella pneumoniae
  MIC: 2 µg/mL
Proteus mirabilis [26]
  MIC: 2 µg/mL
Pseudomonas aeruginosa [27]
  MIC: 3.9 µg/mL
Streptococcus mutans [28]
  Plaque accum: No plaque accumulation
Streptococcus mutans [29]
  Plaque accum: No plaque accumulation
Streptococcus mutans [30]
  Plaque accum: No plaque accumulation
Streptococcus mutans [31]
  Plaque accum: No plaque accumulation
Streptococcus mutans [32]
  Plaque accum: No plaque accumulation
Streptococcus mutans [33]
  Plaque accum: No plaque accumulation
Streptococcus mutans [34]
  Staining potential: No staining
Streptococcus mutans [35]
  Staining potential: No staining
Streptococcus mutans [36]
  Staining potential: No staining
Streptococcus mutans [37]
  Staining potential: No staining
Streptococcus mutans [19]
  PBI: 25.6
Streptococcus mutans [38]
  I50: 31 (ug of base) ml-1
Staphylococcus aureus [39]
  MIC: 1 µg/mL
Streptococcus mutans [40]
  Staining potential: No staining
Streptococcus mutans [41]
  Staining potential: No staining
Streptococcus mutans [23]
  Concentration: 3.2 mM
Streptococcus mutans [42]
  Concentration: 0.005%
[24]
  Stain index: 10
Streptococcus mutans [43]
  MIC: 1 (ug of base) ml-1
Streptococcus mitis
  PBI: 32
Streptococcus sanguinis [44]
  PBI: 32
